Assay outcomes as filed in PubChem BioAssay.
PMI act hi M6P: PMI (human) activation, high substrate | P34949 | coupled PMI enzyme assay, resazurin fluorescence, 20 min; active compounds read high; 1 = untreated enzyme, 0 = substrate-free blank | activation factor at 20 µM | hit rate 0.34% among 190,000 | AID 1216;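 active = activation factor of 2 or more at 20 µM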
Target sequence (P34949 whole entry, looked up): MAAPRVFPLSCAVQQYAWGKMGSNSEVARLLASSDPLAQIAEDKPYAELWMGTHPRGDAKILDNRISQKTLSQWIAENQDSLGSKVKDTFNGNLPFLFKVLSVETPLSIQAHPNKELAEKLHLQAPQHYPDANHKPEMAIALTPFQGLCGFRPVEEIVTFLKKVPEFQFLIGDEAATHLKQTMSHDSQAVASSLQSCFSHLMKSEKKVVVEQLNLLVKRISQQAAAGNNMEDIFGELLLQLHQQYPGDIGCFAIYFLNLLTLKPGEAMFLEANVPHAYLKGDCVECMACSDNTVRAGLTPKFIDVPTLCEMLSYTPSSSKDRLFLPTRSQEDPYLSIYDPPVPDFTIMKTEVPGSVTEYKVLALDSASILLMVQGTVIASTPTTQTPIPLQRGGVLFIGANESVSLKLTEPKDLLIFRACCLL
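Test system: human phosphomannose isomerase with PGI, G6PDH, diaphorase coupling enzymes / Doses: 20 µM compound, 1% DMSO / Times: enzyme reaction with compound 20 min at room temperature / Measured by: Diaphorase-driven resazurin-to-resorufin fluorescence, excitation 544, emission 590 nm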
TNAP inh noacc: blocks human TNAP activity with no phosphate acceptor present | purified TNAP, CDP-star luminescence, 30 min | P05186 | inhibition, % at 20 µM | hit rate 0.26% among 200,000;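 active = tissue-nonspecific alkaline phosphatase inhibition above about 50% at 20 µM in the single-dose screen, limit read from the data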;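 also: 0% = DMSO negative control and 100% = EDTA positive control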
TNAP act hi DEA: increases human TNAP activity under high phosphate acceptor concentration; P05186; purified TNAP, CDP-star luminescence, 1 M DEA, 30 min; active compounds read high; 0 = EDTA background, 1 = DMSO-only activity; activation factor at 20 µM; 200,000 tested, under 10 active;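 active = activation factor at least 2 at 20 µM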
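system = human TNAP | amount = enzyme diluted 1/800 final | reagent = 100 µM CDP-star substrate | signal = luminescent substrate turnover signal | dosing = one dose, 20 µM | benchmarks = EDTA negative control, DMSO positive control | measure = activation factor | timing = 30 min reaction, room temperature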
PMI activator: activators of human phosphomannose isomerase | P34949 | hit rate 0.005% among 190,000 | AID 1214 | purified human PMI, coupled resazurin fluorescence, 20 min; active compounds read high; 1 = vehicle control, 0 substrate-free wells | activation factor at 20 µM;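 active = activation factor of 2 or more at 20 µM, relative to plate controls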
TNAP inh hi DEA: inhibitors of human TNAP at high phosphate acceptor concentration; inhibition, % at 20 µM; hit rate 0.03% among 200,000; purified TNAP, CDP-star luminescence, 1 M DEA;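 active = over 50% inhibition of tissue-nonspecific alkaline phosphatase at 20 µM in the single-dose screen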;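 also: plate controls were DMSO wells for no effect and EDTA-quenched wells as full inhibition for full effect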
* hit, by the source's call; i = inactive; nt = not tested or not shown. The list is not random: actives were taken first. Their share in the collection is about 0.62%.

SMILES | PMI act hi M6P | TNAP inh noacc | TNAP act hi DEA | PMI activator | TNAP inh hi DEA
O=c1[nH]c(=O)c2cc([N+](=O)[O-])cc([N+](=O)[O-])c2[nH]1 | 2.2* | -3.7 | 1 | 1.7 | 0.1
CS(=O)(=O)c1sc2nc(-c3cccs3)cc(-c3ccccc3)c2c1N | 2.2* | -0.8 | 1 | 1.6 | 0.7
O=[N+]([O-])c1cccnc1N1CCN(c2ccc(F)cc2)CC1 | 0.8 | -1.5 | 1 | 0.9 | 1.3
COC(=O)c1cc(-c2ccc(C)cc2)n[nH]1 | 1 | 90.5* | 1 | 1 | -1.5
CC(C)Cn1c(-c2ccccc2F)n[nH]c1=S | 1.2 | 52.0* | 1.1 | 1 | -9.6
CC(/C=C/C=C/c1ccccc1)=N\NC(=O)c1cccnc1 | 2.1* | 5.9 | 1 | 1.6 | -4.9
CC(C)c1nc(SCC(=O)Nc2cccc(S(N)(=O)=O)c2)n[nH]1 | 1 | 57.0* | 1 | 1.1 | -1.9
Cc1cc(=S)cc(C)n1CCCO | 2* | 2.8 | 1 | 1.4 | 2.8
O=C(O)CNC(=O)/C=C/c1ccc(Cl)cc1Cl | 1 | 60.2* | 1 | 1 | 1.4
CC1(C)Cc2c(oc3ncn4ncnc4c23)CO1 | 1 | -14.1 | 1.1 | 1 | -9.1
O=C1N=c2ccccc2=C1c1sc(NS(=O)(=O)c2ccccc2)nc1O | 1.1 | 13.4 | 1 | 1.1 | 2.3
Fc1ccccc1/C=C1\CCCC2=C1NC(=S)NC2c1ccccc1F (configuration not stated) | 2.2* | 3.2 | 1 | 1.7 | 1.9
C/C(N)=C(/C#N)C(=O)CSc1cc(C)c2ccccc2n1 | 1 | -7.2 | 1 | 0.9 | -0.8
COc1ccc(-c2[nH]ncc2CN2CCC(OCc3cccnc3)CC2)c(F)c1 | 1 | 74.0* | 1.1 | 1 | -6.6
CCOc1ccc(C2CC(=O)n3nc(C45CC6CC(CC(C6)C4)C5)nc3S2)cc1OC (configuration not stated) | 1 | 84.8* | 1 | 0.9 | -3.3
COc1ccc(/C=N/NC(=O)c2cc(C34CC5CC(CC(C5)C3)C4)[nH]n2)cc1O | 0.9 | 93.8* | 1 | 0.9 | 2.9
CC1(C)CC(=O)c2sc(NS(=O)(=O)c3ccc(F)cc3)nc2C1 | 1.1 | -4.0 | 1 | 1.1 | -4.2
COc1ccc(-c2nc(N=Nc3ccc(O)cc3)n[nH]2)cc1 | 1 | 74.3* | 0.7 | 1 | 28.7
CC(C)Cn1c(-c2ccc(F)cc2)n[nH]c1=S | 1.1 | 18.5 | 1 | 0.9 | 2.0
NC(=O)CSc1nnc(-c2ccc3c(c2)OCO3)o1 | 1 | -12.0 | 1 | 1 | 1.3
Cc1cc(C)c2c(N)c(C(=O)N3CCCCCC3)sc2n1 | 2.3* | -9.8 | 1 | 1.8 | -0.8
CC1=NN(c2ccc(S(=O)(=O)O)cc2Cl)C(=O)C1 | 2* | -10.2 | 1.1 | 1.4 | -6.1
COc1ccc(-c2[nH]ncc2CN2CCCC2c2nonc2C)c(F)c1 (configuration not stated) | 1 | 51.3* | 1.1 | 1 | -5.8
c1ccc(-c2n[nH]c(-c3ccccn3)n2)cc1 | 0.9 | 66.6* | 1 | 0.9 | -3.9
CCOc1ccc(C(=O)OCC(=O)Nc2cc(C)on2)cc1OCC | 1 | -4.7 | 1 | 0.9 | -0.4
SMILES | PMI act hi M6P | TNAP inh noacc | TNAP act hi DEA | PMI activator | TNAP inh hi DEA
COC(=O)c1cc(-c2ccc(OC)cc2)n[nH]1 | 0.9 | 94.3* | 1 | 0.9 | -4.7
CCOC(=O)C(=O)NNc1ccccc1C | 2.2* | -9.0 | 1 | 1.5 | -2.0
Cc1cc([N+](=O)[O-])nn1CC(=O)NCCc1c[nH]c2ccccc12 | 1 | -16.2 | 1 | 1 | -4.8
CNS(=O)(=O)c1c(C)cc(C)c(N(C)S(=O)(=O)c2ccccc2)c1C | 0.8 | -4.2 | 1 | 0.9 | -4.1
O=C1OCC(CO)(CO)N=C1NNc1ccccc1Cl | 2* | -22.6 | 1 | 1.6 | 1.0
CC1(C)CC(=O)c2c(-c3cccnc3)n[nH]c2C1 | 1 | 71.9* | 1.1 | 1 | -5.8
O=C(c1ccccc1SCc1ccccc1)N1CCCCCC1 | 0.9 | -0.7 | 1 | 0.9 | -0.4
C/C(=N\Nc1nc(-c2ccc(C)cc2C)cs1)c1cc2ccccc2oc1=O | 1.1 | 14.6 | 1 | 0.9 | 3.5
CCN(CC)c1ccc(NC(=O)Cn2c(C(C)NC(=O)c3ccc(C)cc3)nc3ccccc32)cc1 (configuration not stated) | 0.8 | i | 2.3* | 0.9 | -133.6
CN(CC(=O)Nc1ccccc1Cl)CC(=O)Nc1ccccc1[N+](=O)[O-] | 1 | -139.6 | 1 | 1 | -3.1
COc1ccc(Nc2nc(N)nc(CSc3nccc(C)n3)n2)cc1 | 0.9 | -3.9 | 1 | 0.9 | -1.4
C/C(=N\Nc1ccc(F)cc1F)c1cccs1 | 1.6 | -20.0 | 1 | 1.5 | -4.7
O=C(NC1CCCCC1)c1ccc(CNc2nc(=S)[nH]c3ccccc23)cc1 | 1.1 | -6.7 | 1 | 1.1 | -0.7
COc1ccc(/C(C)=N/Nc2ccc(F)cc2F)c(O)c1 | 2.5* | -4.4 | 1 | 1.7 | -0.1
Cc1ccc(Nc2nc(-c3ccc(S(=O)(=O)N4CCOCC4)cc3)cs2)cc1Cl | 0.9 | -19.1 | 1 | 0.9 | -2.1
O=C(O)c1ccccc1C(=O)c1ccc2c(c1)N(Cc1ccc(Cl)c(Cl)c1)C(=O)CO2 | 0.8 | -6.1 | 1 | 0.8 | 0.6
COc1cccc(Cn2cc(N)cn2)c1 | nt | 2.5 | 0.9 | nt | 5.4
CCn1c(C)nc2cc(C(=O)NNC(=O)Nc3ccc(Cl)cc3)ccc21 | 2.8* | -69.7 | 1.1 | 1.9 | -7.1
Cc1ccc2nc(SCC(=O)Nc3cccc(S(=O)(=O)N(C)C)c3)[nH]c2c1 | 0.9 | -20.6 | 1 | 0.8 | 0.6
Nc1nc(SCC(=O)Nc2cccc(S(=O)(=O)N3CCCCCC3)c2)n[nH]1 | 1 | -43.8 | 1 | 0.9 | -2.2
CCc1ccc2c(CN3CCc4cc(OC)c(OC)cc4C3)cc(=O)oc2c1 | 2.2* | -35.9 | 1 | 1.5 | -0.4
CC1=C(C(=O)Nc2ccccc2)C2(CCCCC2)C(C(N)=O)C(=S)N1 (configuration not stated) | 1.6 | -15.6 | 1 | 1.4 | -1.1
CCOc1ccc(NC(=O)CN2CCN(CC(=O)c3ccc(OCC)cc3)CC2)cc1 | 2* | -6.3 | 1 | 1.6 | -0.5
O=C(O)C1C2C=CC(C2)C1C(=O)NCc1ccc(Cl)c(Cl)c1 (configuration not stated) | 1 | -5.9 | 1 | 0.9 | 1.3
C(=C\c1ccco1)/C1=NN(c2ccccc2)C(c2ccco2)C1 (configuration not stated) | 2.2* | -13.5 | 0.9 | 1.6 | 7.2
CS(=O)(=O)n1nc(-c2ccc(Cl)cc2)nc1SCc1ccccc1 | 1 | 67.7* | 1 | 0.9 | -0.3
Cc1ccc(NC(=S)N/N=C2\CCCCC2C)cc1 (configuration not stated) | 2* | -26.5 | 1 | 1.8 | -1.0
